Experimental data gathered from unrelated publications.
Each line is one published result; the experiments were not run side by side.
MCU: Calcium uniporter protein, mitochondrial (MCU, Homo sapiens, UniProt Q8NE86)

With `CC(C)C[C@H](NC(=O)[C@H](Cc1ccccc1)NC(=O)[C@H](Cc1ccc(O)cc1)NC(=O)CNC(=O)[C@H](CCCCN)NC(=O)[C@H](CO)NC(=O)[C@H](CCC(N)=O)NC(=O)CNC(=O)[C@@H](NC(=O)[C@H](CO)NC(=O)[C@@H]1CCCN1C(=O)[C@H](CO)NC(=O)[C@H](CCC(N)=O)NC(=O)[C@H](Cc1ccc(O)cc1)NC(=O)[C@H](CCC(=O)O)NC(=O)[C@H](C)NC(=O)[C@H](CCCCN)NC(=O)[C@@H](N)Cc1ccccc1)C(C)C)C(=O)N[C@@H](Cc1ccccc1)C(=O)N[C@@H](CCCNC(=N)N)C(=O)N1CCC[C@H]1C(=O)N[C@@H](CCCNC(=N)N)C(=O)N[C@@H](CC(N)=O)C(N)=O` the IC50 was 0.0302 nM (Neuromedin-U receptor 2 (Mus musculus, UniProt Q8BZ39); ligand displacement; radioligand).
With `COc1ccc(C(=O)O)cc1S(=O)(=O)Nc1ccc(C(F)(F)F)cc1N1CCCCC1` the IC50 was 27000 nM (Endoplasmic reticulum aminopeptidase 2 (ERAP2, Homo sapiens, UniProt Q6P179, K392N); enzyme activity; inhibitor; fluorescence).
For `N#Cc1nn(C(=O)C2CCCC2)c2ncccc12`, the IC50 was 160 nM (Neutrophil elastase (ELANE, Homo sapiens, UniProt P08246); enzyme activity; inhibitor; fluorescence).
The IC50 of `COc1cc(OC)c2c(O)c3c(=O)cc(C)oc3cc2c1` is reported as greater than 100000 nM (Beta-secretase 1 (BACE1, Homo sapiens, UniProt P56817); enzyme activity; inhibitor; FRET).
With `Cc1ccc(-c2ncn(-c3ccc(Nc4nccc(-c5cccc(N6CCOCC6)c5)n4)cc3)n2)cn1` the IC50 was 67 nM (Mitogen-activated protein kinase 8 (MAPK8, Homo sapiens, UniProt P45983); enzyme activity; inhibitor).
The IC50 of `N#CC(C#N)=Cc1cc(C(=O)CCl)c[nH]1` is reported as 13000 nM (Epidermal growth factor receptor (EGFR, Homo sapiens, UniProt P00533); enzyme activity; inhibitor; mobility shift).
The IC50 of `COc1cc(Nc2ncc(F)c(Nc3ccc4c(n3)NC(=O)C(C)(C)O4)n2)cc(OC)c1OC` is reported as 20 nM (Adenosine receptor A3 (ADORA3, Homo sapiens, UniProt P0DMS8); cell-free assay; inhibitor).
With `Nc1ncc(-c2nc(N3CCOCC3)nc(N3CCOCC3)n2)c(C(F)F)n1` the IC50 was 49.9 nM (Serine/threonine-protein kinase mTOR (MTOR, Homo sapiens, UniProt P42345); ligand displacement; TR-FRET).
The IC50 of `O=C(O)c1c(Cl)c(Cl)c(Cl)c(Cl)c1-c1c2cc(I)c(=O)c(I)c-2oc2c(I)c(O)c(I)cc12` is reported as 6900 nM (Delta-aminolevulinic acid dehydratase (Homo sapiens, UniProt P13716, C162A/K59N); enzyme activity; inhibitor; absorbance; pH 8).
`C1CNCN2CNCCNCN(CN1)CNCCNC2.[Co+3]` has an IC50 of 131 nM (MCU; transporter uptake; inhibitor).
With `Cl.Cl.N.N.N.N.N.N.N.N.[N-3].[Ru+4].[Ru+4]` the IC50 was 2.2 nM (MCU; transporter uptake; inhibitor).
